In ChEMBL document CHEMBL4619797, “Antiglioma Activity of Aryl and Amido-Aryl Acetamidine Derivatives Targeting iNOS: Synthesis and Biological Evaluation” (ACS Med Chem Lett, 2020):
pIC50: −log10 of the molar value. Calls of active or inactive are those of the source. No cut-off for these calls is given here.

How the values were obtained:
C6 [1] = assay: Antiproliferative activity against rat C6 cells assessed as cell metabolic activity at 1500 uM after 24 hrs by MTT assay relative to control; assay type: functional
In short: (§1)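 C6 rat glioma cells exposed 24 h to increasing concentrations (0–1500 μM); metabolic activity by MTT, expressed as percent of untreated cultures (100%); means ± SD of three replicates.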

C6 [2] = assay: Antiproliferative activity against rat C6 cells assessed as cell metabolic activity at 50 uM after 24 hrs by MTT assay relative to control; assay type: functional; in short: as §1
Nitric oxide synthase 3 = molecular target: T1, Nitric oxide synthase 3 (Homo sapiens, UniProt P29474); assay: Inhibition of human eNOS using L-argininge as substrate preincubated for 15 mins followed by NADPH addition and measured after 20 mins by OPA/NAC reagent based HPLC analysis
T1 sequence (P29474 whole entry): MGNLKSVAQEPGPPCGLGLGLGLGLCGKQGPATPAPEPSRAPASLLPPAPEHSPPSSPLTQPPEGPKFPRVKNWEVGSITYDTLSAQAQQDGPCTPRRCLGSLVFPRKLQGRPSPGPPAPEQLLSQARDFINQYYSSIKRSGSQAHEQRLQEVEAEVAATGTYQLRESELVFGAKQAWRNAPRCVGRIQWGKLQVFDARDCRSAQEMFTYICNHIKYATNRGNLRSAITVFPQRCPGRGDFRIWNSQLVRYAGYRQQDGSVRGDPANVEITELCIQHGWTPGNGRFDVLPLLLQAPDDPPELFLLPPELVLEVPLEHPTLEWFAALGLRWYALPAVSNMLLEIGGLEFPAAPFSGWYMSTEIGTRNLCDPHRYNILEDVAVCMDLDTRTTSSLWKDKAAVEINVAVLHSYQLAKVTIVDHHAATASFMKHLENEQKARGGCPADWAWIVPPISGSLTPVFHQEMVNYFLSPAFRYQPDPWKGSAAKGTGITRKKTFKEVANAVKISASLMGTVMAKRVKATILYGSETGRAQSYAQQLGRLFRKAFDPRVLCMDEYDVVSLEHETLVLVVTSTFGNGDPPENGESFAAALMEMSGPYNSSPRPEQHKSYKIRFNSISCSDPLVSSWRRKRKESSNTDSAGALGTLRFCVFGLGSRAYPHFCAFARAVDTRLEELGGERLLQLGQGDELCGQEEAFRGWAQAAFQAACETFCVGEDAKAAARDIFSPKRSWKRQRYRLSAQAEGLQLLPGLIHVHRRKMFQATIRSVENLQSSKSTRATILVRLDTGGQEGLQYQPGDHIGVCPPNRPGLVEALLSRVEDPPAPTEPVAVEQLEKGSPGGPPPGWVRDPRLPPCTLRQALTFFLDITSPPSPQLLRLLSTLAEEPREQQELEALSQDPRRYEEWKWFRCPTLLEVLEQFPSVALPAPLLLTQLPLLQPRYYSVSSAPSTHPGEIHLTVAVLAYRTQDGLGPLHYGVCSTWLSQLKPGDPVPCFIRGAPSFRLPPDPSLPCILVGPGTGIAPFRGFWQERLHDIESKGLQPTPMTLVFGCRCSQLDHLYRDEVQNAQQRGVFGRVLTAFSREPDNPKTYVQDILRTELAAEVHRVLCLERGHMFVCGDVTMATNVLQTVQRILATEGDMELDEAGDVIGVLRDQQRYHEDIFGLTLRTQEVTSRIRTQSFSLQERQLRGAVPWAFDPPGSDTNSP
In short: (§2)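 IC50 against human iNOS, nNOS and eNOS from experiments in triplicate at seven different concentrations; mean ± SD reported.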

Nitric oxide synthase 1 [3] = molecular target: T2, Nitric oxide synthase 1 (Homo sapiens, UniProt P29475); assay: Inhibition of recombinant human nNOS expressed in Escherichia coli using L-arginine as substrate preincubated for 15 mins followed by NADPH addition and measured after 20 mins by OPA/NAC reagent based HPLC-fluorimetric analysis; in short: as §2
T2 sequence (P29475 whole entry): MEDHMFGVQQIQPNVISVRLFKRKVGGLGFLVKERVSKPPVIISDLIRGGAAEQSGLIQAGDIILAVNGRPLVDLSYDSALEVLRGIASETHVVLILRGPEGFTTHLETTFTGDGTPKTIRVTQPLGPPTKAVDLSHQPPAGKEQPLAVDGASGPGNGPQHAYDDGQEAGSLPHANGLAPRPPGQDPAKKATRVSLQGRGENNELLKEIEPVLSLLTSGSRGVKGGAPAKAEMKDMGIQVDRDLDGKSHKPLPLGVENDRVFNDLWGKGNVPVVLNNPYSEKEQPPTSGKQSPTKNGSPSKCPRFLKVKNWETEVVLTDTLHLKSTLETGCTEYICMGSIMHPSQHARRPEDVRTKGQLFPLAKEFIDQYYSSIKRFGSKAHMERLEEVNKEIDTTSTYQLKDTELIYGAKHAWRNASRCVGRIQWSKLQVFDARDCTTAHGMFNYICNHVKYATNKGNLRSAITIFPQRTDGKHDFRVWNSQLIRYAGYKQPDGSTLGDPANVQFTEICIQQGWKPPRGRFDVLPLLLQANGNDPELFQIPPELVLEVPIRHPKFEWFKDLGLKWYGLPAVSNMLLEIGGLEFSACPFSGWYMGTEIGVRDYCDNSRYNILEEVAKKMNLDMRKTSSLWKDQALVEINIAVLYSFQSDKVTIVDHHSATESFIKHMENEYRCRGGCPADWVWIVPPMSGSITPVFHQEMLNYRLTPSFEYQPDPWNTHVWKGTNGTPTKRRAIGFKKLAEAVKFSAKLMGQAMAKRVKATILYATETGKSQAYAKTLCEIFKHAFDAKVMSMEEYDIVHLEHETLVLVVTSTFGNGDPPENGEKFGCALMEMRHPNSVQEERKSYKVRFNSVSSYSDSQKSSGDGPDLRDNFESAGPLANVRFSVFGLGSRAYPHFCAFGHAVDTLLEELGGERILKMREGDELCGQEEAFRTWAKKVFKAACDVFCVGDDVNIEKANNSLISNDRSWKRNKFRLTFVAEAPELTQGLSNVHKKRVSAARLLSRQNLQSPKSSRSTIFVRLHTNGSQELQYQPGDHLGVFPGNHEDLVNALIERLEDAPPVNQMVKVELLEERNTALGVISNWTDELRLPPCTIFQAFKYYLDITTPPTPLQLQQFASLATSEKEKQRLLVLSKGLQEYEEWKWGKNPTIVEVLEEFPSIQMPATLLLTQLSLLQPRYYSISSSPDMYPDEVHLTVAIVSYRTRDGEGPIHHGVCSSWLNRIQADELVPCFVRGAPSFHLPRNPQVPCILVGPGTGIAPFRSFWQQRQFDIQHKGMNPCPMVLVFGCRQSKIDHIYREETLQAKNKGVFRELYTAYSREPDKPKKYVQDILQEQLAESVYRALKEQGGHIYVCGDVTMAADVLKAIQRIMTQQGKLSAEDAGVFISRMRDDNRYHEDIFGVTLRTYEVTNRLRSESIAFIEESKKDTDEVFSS

Homo sapiens = species on record: Homo sapiens; assay: Selectivity index, ratio of IC50 for recombinant human eNOS to IC50 for recombinant N-terminal His-tagged human iNOS expressed in Escherichia coli
In short: (§3)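 Ratio of IC50 values for human eNOS or nNOS to that for human iNOS, each IC50 from triplicate runs at seven concentrations.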

C6 [4] = assay: Antiproliferative activity against rat C6 cells assessed as cell metabolic activity at 1000 uM after 24 hrs by MTT assay relative to control; assay type: functional; in short: as §1
[5] = molecular target: T3, Nitric oxide synthase, inducible (Homo sapiens, UniProt P35228); assay: Inhibition of recombinant N-terminal His-tagged human iNOS expressed in Escherichia coli using L-arginine as substrate preincubated for 15 mins followed by NADPH addition and measured after 20 mins by OPA/NAC reagent based HPLC-fluorimetric analysis; in short: as §2
T3 sequence (P35228 whole entry): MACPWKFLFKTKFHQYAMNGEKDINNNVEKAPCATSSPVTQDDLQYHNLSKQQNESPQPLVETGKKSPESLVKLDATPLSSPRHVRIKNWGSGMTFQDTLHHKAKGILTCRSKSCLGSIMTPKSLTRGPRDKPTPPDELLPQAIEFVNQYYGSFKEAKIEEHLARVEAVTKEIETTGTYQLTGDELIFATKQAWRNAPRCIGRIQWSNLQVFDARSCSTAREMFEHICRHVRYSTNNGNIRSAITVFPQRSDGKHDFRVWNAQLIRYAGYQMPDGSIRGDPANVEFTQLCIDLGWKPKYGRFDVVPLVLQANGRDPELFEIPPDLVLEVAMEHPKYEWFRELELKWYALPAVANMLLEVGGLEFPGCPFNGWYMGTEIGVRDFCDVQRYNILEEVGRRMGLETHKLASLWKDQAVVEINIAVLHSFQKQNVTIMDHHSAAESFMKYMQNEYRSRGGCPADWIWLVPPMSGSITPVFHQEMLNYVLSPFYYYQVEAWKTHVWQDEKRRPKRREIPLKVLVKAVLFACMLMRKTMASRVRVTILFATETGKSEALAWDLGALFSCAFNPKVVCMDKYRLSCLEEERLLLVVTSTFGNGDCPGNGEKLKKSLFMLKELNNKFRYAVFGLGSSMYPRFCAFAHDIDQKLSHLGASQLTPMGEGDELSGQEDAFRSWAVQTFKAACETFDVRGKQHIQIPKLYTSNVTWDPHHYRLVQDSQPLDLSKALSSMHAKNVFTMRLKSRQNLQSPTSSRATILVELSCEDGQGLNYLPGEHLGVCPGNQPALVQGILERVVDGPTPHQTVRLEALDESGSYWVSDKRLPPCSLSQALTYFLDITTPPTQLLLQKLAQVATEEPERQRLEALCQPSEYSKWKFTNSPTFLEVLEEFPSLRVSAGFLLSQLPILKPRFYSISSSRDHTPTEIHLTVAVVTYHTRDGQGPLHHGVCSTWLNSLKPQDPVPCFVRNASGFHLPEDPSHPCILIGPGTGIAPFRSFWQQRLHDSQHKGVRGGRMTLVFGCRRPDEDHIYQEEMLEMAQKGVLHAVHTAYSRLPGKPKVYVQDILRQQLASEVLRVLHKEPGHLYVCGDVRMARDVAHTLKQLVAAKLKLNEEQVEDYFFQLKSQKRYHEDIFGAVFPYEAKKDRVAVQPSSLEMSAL

C6 [6] = assay: Antiproliferative activity against rat C6 cells assessed as LDH release at 250 uM after 24 hrs by CytoTox 96 Non-Radioactive assay (reference value: 13.49%); assay type: functional
[7] = Cytotoxicity against rat CTX/TNA2 cells assessed as reduction in cell metabolic activity at 1500 uM after 24 hrs by MTT assay; assay type: ADME, cell-based
In short: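 Rat astrocytes (CTX) exposed 24 h to increasing concentrations up to 1500 μM; metabolic activity by MTT, expressed as percent of untreated (0 μM) cultures set at 100%; means ± SD of three replicates.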

C6 [8] = assay: Antiproliferative activity against rat C6 cells assessed as LDH release at 500 to 1000 uM after 24 hrs by CytoTox 96 Non-Radioactive assay (reference value: 13.49%); assay type: functional
C6 [9] = assay: Antiproliferative activity against rat C6 cells assessed as increase in LDH release after 24 hrs by CytoTox 96 Non-Radioactive assay; assay type: functional, cell-based
C6 [10] = assay: Antiproliferative activity against rat C6 cells assessed as reduction in cell metabolic activity after 24 hrs by MTT assay; assay type: functional, cell-based; in short: as §1
[11] = molecular target: T3, Nitric oxide synthase, inducible; assay: Inhibition of recombinant N-terminal His-tagged human iNOS expressed in Escherichia coli at 1 uM using L-arginine as substrate preincubated for 15 mins followed by NADPH addition and measured after 20 mins by OPA/NAC reagent based HPLC-fluorimetric analysis relative to control
In short: (§4)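 Primary screen: percent inhibition of iNOS and nNOS measured at 1 μM compound; mean ± SD of triplicate experiments.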

Nitric oxide synthase 1 [12] = molecular target: T2, Nitric oxide synthase 1; assay: Inhibition of recombinant human nNOS expressed in Escherichia coli at 1 uM using L-arginine as substrate preincubated for 15 mins followed by NADPH addition and measured after 20 mins by OPA/NAC reagent based HPLC-fluorimetric analysis relative to control; in short: as §4
C6 [13] = assay: Antiproliferative activity against rat C6 cells assessed as inhibition of cell proliferation at 500 uM after 24 hrs by MTT assay relative to control; assay type: functional; conditions: C6, 24 h; in short: as §1
C6 [14] = assay: Antiproliferative activity against rat C6 cells assessed as cell metabolic activity at 750 uM after 24 hrs by MTT assay relative to control; assay type: functional; in short: as §1
[15] = molecular target: T4, Nitric oxide synthase 3 (Homo sapiens) (UniProt P29474); assay: Inhibition of human eNOS at 10 uM using L-arginine as substrate preincubated for 15 mins followed by NADPH addition and measured after 20 mins by OPA/NAC reagent based HPLC-fluorimetric analysis relative to control
T4 sequence (whole entry): T1 sequence (P29474 whole entry)
In short: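 eNOS percent inhibition screened at 10 μM compound; mean ± SD of triplicate experiments.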

[16] = molecular target: Nitric oxide sythases; iNOS & nNOS (Homo sapiens) (UniProt P29475+P35228); assay: Selectivity index, ratio of IC50 for recombinant human nNOS expressed in Escherichia coli to IC50 for recombinant N-terminal His-tagged human iNOS expressed in Escherichia coli; in short: as §3
Chain of Nitric oxide sythases; iNOS & nNOS (Homo sapiens) (P29475 whole entry, looked up): as the sequence (P29475 whole entry) above
Chain of Nitric oxide sythases; iNOS & nNOS (Homo sapiens) (P35228 whole entry, looked up): as the sequence (P35228 whole entry) above

C6 [17] = assay: Antiproliferative activity against rat C6 cells assessed as inhibition of cell proliferation at 500 uM after 24 hrs by MTT assay; assay type: functional, cell-based; in short: as §1

inhibition [11] | inhibition (Nitric oxide synthase 1 [12]) | inhibition [15] | SMILES | other results
100% | 0% | 0% | Br.CC(=N)Nc1ccc(C(=O)Nc2ccc(F)cc2)cc1 | Activity (C6 [1]): 64.42%; Activity (C6 [2]): 86.45%; pIC50 (Nitric oxide synthase 3): < 5.00; pIC50 (Nitric oxide synthase 1 [3]): 5.21; Ratio IC50 (Homo sapiens): > 900; Activity (C6 [4]): 65.22%; pIC50 [5]: 7.96; Activity (C6 [6]): 22.48%; Activity [7]: Toxic; Activity (C6 [8]): 27%; Activity (C6 [9]): Dose-dependent effect; Activity (C6 [10]): Dose-dependent effect; inhibition at 500 µM (C6 [13]): 31%; Activity (C6 [14]): 64.86%; Ratio IC50 [16]: 563
100% | 0% | 0% | CC(=N)NCc1ccc(C(=O)Nc2nccs2)cc1 | –
84% | 96% | 0% | CC(=N)Nc1ccc(C(=O)Nc2nccs2)cc1 | –
100% | 13% | 4% | CC(=N)Nc1nc(-c2ccc(Cl)cc2)cs1 | –
87% | 97% | 0% | CC(=N)NCc1ccc(C(=O)Nc2ccc(F)cc2)cc1 | –
86% | 14% | 62% | CC(=N)Nc1ccc(C(=O)O)cc1 | –
70% | 0% | 4% | CC(=N)NCc1ccc(C(=O)O)cc1 | –
93% | 0% | 5% | CC(=N)NCc1ccc(F)cc1 | –

The remaining lines, values behind:

SMILES | inhibition [11] | inhibition (Nitric oxide synthase 1 [12]) | inhibition [15] | other results
CC(N)C(=O)Cc1cn[nH]c1 (stereo not drawn) | – | – | – | pIC50 [5]: 6.17
CC(=N)NCc1cccc(CN)c1 | – | – | – | Activity (C6 [17]): inactive
CC(=N)Nc1ccc(S(=O)(=O)Nc2nccs2)cc1 | 81% | 47% | 3% | –
CC(=N)NCc1cccc(CNC(=O)C2CCCN2)c1 (stereo not drawn) | – | – | – | Activity (C6 [17]): inactive
CC(=N)Nc1ccc(F)cc1 | 85% | 10% | 0% | –
CC(=N)Nc1nc(-c2ccccc2)cs1 | 100% | 2% | 14% | –
Cn1nnc2c(C(N)=O)ncn2c1=O [TEMOZOLOMIDE] | – | – | – | inhibition at 500 µM (C6 [13]): 12%
CC(=N)NCc1cccc(CNC(=O)CCC(=O)O)c1 | – | – | – | pIC50 [5]: 6.37
